Assay results published in ChEMBL document CHEMBL5712886, “Discovery and Characterization of GSK2801, a Selective Chemical Probe for the Bromodomains BAZ2A and BAZ2B” (J Med Chem, 2016).
Active and inactive are the calls of the source. The calls are words filed in the database; no cut-off is given here.

Columns and labels:
[1] = target: SWI/SNF-related matrix-associated actin-dependent regulator of chromatin subfamily A member 2 (Homo sapiens, UniProt P51531); assay: Binding affinity to biotinylated SMARCA2 (unknown origin) expressed in Escherichia coli at 0.2 to 1 uM by Biolayer Interferometric analysis; settings: dose 0.2-1 µM
Procedure, shortened: (§1)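 Bromodomains carrying a BirA biotin ligase targeting sequence, coexpressed with BirA in bacteria to give homogeneous in vivo biotin labelling, checked by mass spectrometry. Biotinylated proteins probed by biolayer interferometry with compound at two concentrations, 0.2 and 1.0 μM.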

[2] = target: Bromodomain-containing protein 3 (Homo sapiens) (UniProt Q15059); assay: Binding affinity to biotinylated BRD3 bromodomain-2 (unknown origin) expressed in Escherichia coli at 0.2 to 1 uM by Biolayer Interferometric analysis; settings: dose 0.2-1 µM; procedure, shortened: as §1
[3] = target: Protein polybromo-1 (Homo sapiens) (UniProt Q86U86); assay: Binding affinity to biotinylated PB1 bromodomain-2 (unknown origin) expressed in Escherichia coli at 0.2 to 1 uM by Biolayer Interferometric analysis; settings: dose 0.2-1 µM; procedure, shortened: as §1
[4] = target: Protein polybromo-1 (Homo sapiens) (UniProt Q86U86); assay: Binding affinity to biotinylated PB1 bromodomain-6 (unknown origin) expressed in Escherichia coli at 0.2 to 1 uM by Biolayer Interferometric analysis; settings: dose 0.2-1 µM; procedure, shortened: as §1
[5] = target: Bromodomain-containing protein 2 (Homo sapiens) (UniProt P25440); assay: Binding affinity to biotinylated BRD2 bromodomain-1 (unknown origin) expressed in Escherichia coli at 0.2 to 1 uM by Biolayer Interferometric analysis; settings: dose 0.2-1 µM; procedure, shortened: as §1
[6] = target: CREB-binding protein (Homo sapiens) (UniProt Q92793); assay: Binding affinity to biotinylated CREBBP (unknown origin) expressed in Escherichia coli at 0.2 to 1 uM by Biolayer Interferometric analysis; settings: dose 0.2-1 µM; procedure, shortened: as §1
[7] = target: Bromodomain testis-specific protein (Homo sapiens) (UniProt Q58F21); assay: Binding affinity to biotinylated BRDT bromodomain-2 (unknown origin) expressed in Escherichia coli at 0.2 to 1 uM by Biolayer Interferometric analysis; settings: dose 0.2-1 µM; procedure, shortened: as §1
[8] = target: Transcription initiation factor TFIID subunit 1-like (Homo sapiens) (UniProt Q8IZX4); assay: Binding affinity to biotinylated TAF1L bromodomain-1 (unknown origin) expressed in Escherichia coli at 0.2 to 1 uM by Biolayer Interferometric analysis; settings: dose 0.2-1 µM; procedure, shortened: as §1
[9] = target: Histone acetyltransferase p300 (Homo sapiens) (UniProt Q09472); assay: Binding affinity to biotinylated EP300 (unknown origin) expressed in Escherichia coli at 0.2 to 1 uM by Biolayer Interferometric analysis; settings: dose 0.2-1 µM; procedure, shortened: as §1
[10] = target: Transcription initiation factor TFIID subunit 1 (Homo sapiens) (UniProt P21675); assay: Binding affinity to biotinylated TAF1 bromodomain-2 (unknown origin) expressed in Escherichia coli at 0.2 to 1 uM by Biolayer Interferometric analysis; settings: dose 0.2-1 µM; procedure, shortened: as §1
[11] = target: Bromodomain testis-specific protein (Homo sapiens) (UniProt Q58F21); assay: Binding affinity to biotinylated BRDT bromodomain-1 (unknown origin) expressed in Escherichia coli at 0.2 to 1 uM by Biolayer Interferometric analysis; settings: dose 0.2-1 µM; procedure, shortened: as §1
[12] = target: Transcription intermediary factor 1-beta (Homo sapiens) (UniProt Q13263); assay: Binding affinity to biotinylated TRIM28 (unknown origin) expressed in Escherichia coli at 0.2 to 1 uM by Biolayer Interferometric analysis; settings: dose 0.2-1 µM; procedure, shortened: as §1
[13] = target: Tyrosine-protein kinase BAZ1B (Homo sapiens) (UniProt Q9UIG0); assay: Binding affinity to biotinylated BAZ1B (unknown origin) expressed in Escherichia coli at 0.2 to 1 uM by Biolayer Interferometric analysis; settings: dose 0.2-1 µM; procedure, shortened: as §1
[14] = target: ATPase family AAA domain-containing protein 2 (Homo sapiens) (UniProt Q6PL18); assay: Binding affinity to biotinylated ATAD2 (unknown origin) expressed in Escherichia coli at 0.2 to 1 uM by Biolayer Interferometric analysis; settings: dose 0.2-1 µM; procedure, shortened: as §1
[15] = target: Transcription intermediary factor 1-alpha (Homo sapiens) (UniProt O15164); assay: Binding affinity to biotinylated TIF1 bromodomain-1 (unknown origin) expressed in Escherichia coli at 0.2 to 1 uM by Biolayer Interferometric analysis; settings: dose 0.2-1 µM; procedure, shortened: as §1
[16] = target: Protein polybromo-1 (Homo sapiens) (UniProt Q86U86); assay: Binding affinity to biotinylated PB1 bromodomain-1 (unknown origin) expressed in Escherichia coli at 0.2 to 1 uM by Biolayer Interferometric analysis; settings: dose 0.2-1 µM; procedure, shortened: as §1
[17] = target: Histone-lysine N-methyltransferase ASH1L (Homo sapiens) (UniProt Q9NR48); assay: Binding affinity to biotinylated ASH1L bromodomain (unknown origin) expressed in Escherichia coli at 0.2 to 1 uM by Biolayer Interferometric analysis; settings: dose 0.2-1 µM; procedure, shortened: as §1
[18] = target: Bromodomain-containing protein 3 (Homo sapiens) (UniProt Q15059); assay: Binding affinity to biotinylated BRD3 bromodomain-1 (unknown origin) expressed in Escherichia coli at 0.2 to 1 uM by Biolayer Interferometric analysis; settings: dose 0.2-1 µM; procedure, shortened: as §1
[19] = target: Nucleosome-remodeling factor subunit BPTF (Homo sapiens) (UniProt Q12830); assay: Binding affinity to biotinylated FALZ (unknown origin) expressed in Escherichia coli at 0.2 to 1 uM by Biolayer Interferometric analysis; settings: dose 0.2-1 µM; procedure, shortened: as §1
[20] = target: T1, Bromodomain-containing protein 9 (Homo sapiens) (UniProt Q9H8M2); assay: Binding affinity to biotinylated C-terminal Avi/His-TEV-fused BRD9 (unknown origin) expressed in Escherichia coli by isothermal titration calorimetric analysis
T1 sequence (whole entry): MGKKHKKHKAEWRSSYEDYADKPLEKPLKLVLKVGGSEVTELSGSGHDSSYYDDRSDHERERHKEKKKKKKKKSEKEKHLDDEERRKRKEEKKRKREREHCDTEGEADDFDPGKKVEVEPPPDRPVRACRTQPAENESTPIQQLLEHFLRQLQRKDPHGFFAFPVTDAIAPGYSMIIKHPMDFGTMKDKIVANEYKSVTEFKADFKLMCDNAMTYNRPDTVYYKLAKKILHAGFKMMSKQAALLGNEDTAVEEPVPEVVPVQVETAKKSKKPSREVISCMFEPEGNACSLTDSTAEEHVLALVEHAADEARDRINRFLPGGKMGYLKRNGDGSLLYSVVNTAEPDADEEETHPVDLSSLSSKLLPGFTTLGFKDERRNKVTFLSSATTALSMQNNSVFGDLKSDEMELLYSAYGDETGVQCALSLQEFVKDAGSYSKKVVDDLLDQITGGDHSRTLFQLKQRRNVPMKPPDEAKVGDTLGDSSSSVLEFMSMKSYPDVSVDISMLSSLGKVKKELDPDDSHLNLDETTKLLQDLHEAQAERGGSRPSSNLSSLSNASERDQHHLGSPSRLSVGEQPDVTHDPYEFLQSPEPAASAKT

[21] = target: SWI/SNF-related matrix-associated actin-dependent regulator of chromatin subfamily A member 4 (Homo sapiens, UniProt P51532); assay: Binding affinity to biotinylated SMARCA4 (unknown origin) expressed in Escherichia coli at 0.2 to 1 uM by Biolayer Interferometric analysis; settings: dose 0.2-1 µM; procedure, shortened: as §1
[22] = target: T1, Bromodomain-containing protein 9 (Homo sapiens); assay: Binding affinity to biotinylated BRD9 (unknown origin) expressed in Escherichia coli at 0.2 to 1 uM by Biolayer Interferometric analysis; settings: dose 0.2-1 µM; procedure, shortened: as §1
[23] = target: Histone acetyltransferase KAT2B (Homo sapiens) (UniProt Q92831); assay: Binding affinity to biotinylated PCAF (unknown origin) expressed in Escherichia coli at 0.2 to 1 uM by Biolayer Interferometric analysis; settings: dose 0.2-1 µM; procedure, shortened: as §1
[24] = target: Protein polybromo-1 (Homo sapiens) (UniProt Q86U86); assay: Binding affinity to biotinylated PB1 bromodomain-5 (unknown origin) expressed in Escherichia coli at 0.2 to 1 uM by Biolayer Interferometric analysis; settings: dose 0.2-1 µM; procedure, shortened: as §1
[25] = target: Nuclear body protein SP140 (Homo sapiens) (UniProt Q13342); assay: Binding affinity to biotinylated SP140 (unknown origin) expressed in Escherichia coli at 0.2 to 1 uM by Biolayer Interferometric analysis; settings: dose 0.2-1 µM; procedure, shortened: as §1
[26] = target: Peregrin (Homo sapiens) (UniProt P55201); assay: Binding affinity to biotinylated BRPF1 bromodomain-1 (unknown origin) expressed in Escherichia coli at 0.2 to 1 uM by Biolayer Interferometric analysis; settings: dose 0.2-1 µM; procedure, shortened: as §1
[27] = target: Protein polybromo-1 (Homo sapiens) (UniProt Q86U86); assay: Binding affinity to biotinylated PB1 bromodomain-4 (unknown origin) expressed in Escherichia coli at 0.2 to 1 uM by Biolayer Interferometric analysis; settings: dose 0.2-1 µM; procedure, shortened: as §1
[28] = target: Bromodomain-containing protein 4 (Homo sapiens) (UniProt O60885); assay: Binding affinity to biotinylated BRD4 bromodomain-1 (unknown origin) expressed in Escherichia coli at 0.2 to 1 uM by Biolayer Interferometric analysis; settings: dose 0.2-1 µM; procedure, shortened: as §1
[29] = target: Bromodomain-containing protein 2 (Homo sapiens) (UniProt P25440); assay: Binding affinity to biotinylated BRD2 bromodomain-2 (unknown origin) expressed in Escherichia coli at 0.2 to 1 uM by Biolayer Interferometric analysis; settings: dose 0.2-1 µM; procedure, shortened: as §1
[30] = target: Bromodomain and WD repeat-containing protein 3 (Homo sapiens) (UniProt Q6RI45); assay: Binding affinity to biotinylated BRWD3 bromodomain-2 (unknown origin) expressed in Escherichia coli at 0.2 to 1 uM by Biolayer Interferometric analysis; settings: dose 0.2-1 µM; procedure, shortened: as §1
[31] = target: PH-interacting protein (Homo sapiens) (UniProt Q8WWQ0); assay: Binding affinity to biotinylated PHIP (unknown origin) expressed in Escherichia coli at 0.2 to 1 uM by Biolayer Interferometric analysis; settings: dose 0.2-1 µM; procedure, shortened: as §1
[32] = target: Transcription initiation factor TFIID subunit 1 (Homo sapiens) (UniProt P21675); assay: Binding affinity to biotinylated TAF1 bromodomain-1 (unknown origin) expressed in Escherichia coli at 0.2 to 1 uM by Biolayer Interferometric analysis; settings: dose 0.2-1 µM; procedure, shortened: as §1
[33] = target: Bromodomain-containing protein 4 (Homo sapiens) (UniProt O60885); assay: Binding affinity to biotinylated BRD4 bromodomain-2 (unknown origin) expressed in Escherichia coli at 0.2 to 1 uM by Biolayer Interferometric analysis; settings: dose 0.2-1 µM; procedure, shortened: as §1
[34] = target: Bromodomain-containing protein 7 (Homo sapiens) (UniProt Q9NPI1); assay: Binding affinity to biotinylated BRD7 (unknown origin) expressed in Escherichia coli at 0.2 to 1 uM by Biolayer Interferometric analysis; settings: dose 0.2-1 µM; procedure, shortened: as §1
[35] = target: Chromatin remodeling regulator CECR2 (Homo sapiens) (UniProt Q9BXF3); assay: Binding affinity to biotinylated CECR2 (unknown origin) expressed in Escherichia coli at 0.2 to 1 uM by Biolayer Interferometric analysis; settings: dose 0.2-1 µM; procedure, shortened: as §1
[36] = target: Histone acetyltransferase KAT2A (Homo sapiens) (UniProt Q92830); assay: Binding affinity to biotinylated GCN5L2 (unknown origin) expressed in Escherichia coli at 0.2 to 1 uM by Biolayer Interferometric analysis; settings: dose 0.2-1 µM; procedure, shortened: as §1
[37] = target: Bromodomain and WD repeat-containing protein 1 (Homo sapiens) (UniProt Q9NSI6); assay: Binding affinity to biotinylated WDR9 (unknown origin) expressed in Escherichia coli at 0.2 to 1 uM by Biolayer Interferometric analysis; settings: dose 0.2-1 µM; procedure, shortened: as §1
[38] = target: Bromodomain-containing protein 1 (Homo sapiens) (UniProt O95696); assay: Binding affinity to biotinylated BRD1 (unknown origin) expressed in Escherichia coli at 0.2 to 1 uM by Biolayer Interferometric analysis; settings: dose 0.2-1 µM; procedure, shortened: as §1
[39] = target: ATPase family AAA domain-containing protein 2B (Homo sapiens) (UniProt Q9ULI0); assay: Binding affinity to biotinylated KIAA1240 (unknown origin) expressed in Escherichia coli at 0.2 to 1 uM by Biolayer Interferometric analysis; settings: dose 0.2-1 µM; procedure, shortened: as §1

Chain of Protein polybromo-1 (Homo sapiens) (Q86U86 whole entry): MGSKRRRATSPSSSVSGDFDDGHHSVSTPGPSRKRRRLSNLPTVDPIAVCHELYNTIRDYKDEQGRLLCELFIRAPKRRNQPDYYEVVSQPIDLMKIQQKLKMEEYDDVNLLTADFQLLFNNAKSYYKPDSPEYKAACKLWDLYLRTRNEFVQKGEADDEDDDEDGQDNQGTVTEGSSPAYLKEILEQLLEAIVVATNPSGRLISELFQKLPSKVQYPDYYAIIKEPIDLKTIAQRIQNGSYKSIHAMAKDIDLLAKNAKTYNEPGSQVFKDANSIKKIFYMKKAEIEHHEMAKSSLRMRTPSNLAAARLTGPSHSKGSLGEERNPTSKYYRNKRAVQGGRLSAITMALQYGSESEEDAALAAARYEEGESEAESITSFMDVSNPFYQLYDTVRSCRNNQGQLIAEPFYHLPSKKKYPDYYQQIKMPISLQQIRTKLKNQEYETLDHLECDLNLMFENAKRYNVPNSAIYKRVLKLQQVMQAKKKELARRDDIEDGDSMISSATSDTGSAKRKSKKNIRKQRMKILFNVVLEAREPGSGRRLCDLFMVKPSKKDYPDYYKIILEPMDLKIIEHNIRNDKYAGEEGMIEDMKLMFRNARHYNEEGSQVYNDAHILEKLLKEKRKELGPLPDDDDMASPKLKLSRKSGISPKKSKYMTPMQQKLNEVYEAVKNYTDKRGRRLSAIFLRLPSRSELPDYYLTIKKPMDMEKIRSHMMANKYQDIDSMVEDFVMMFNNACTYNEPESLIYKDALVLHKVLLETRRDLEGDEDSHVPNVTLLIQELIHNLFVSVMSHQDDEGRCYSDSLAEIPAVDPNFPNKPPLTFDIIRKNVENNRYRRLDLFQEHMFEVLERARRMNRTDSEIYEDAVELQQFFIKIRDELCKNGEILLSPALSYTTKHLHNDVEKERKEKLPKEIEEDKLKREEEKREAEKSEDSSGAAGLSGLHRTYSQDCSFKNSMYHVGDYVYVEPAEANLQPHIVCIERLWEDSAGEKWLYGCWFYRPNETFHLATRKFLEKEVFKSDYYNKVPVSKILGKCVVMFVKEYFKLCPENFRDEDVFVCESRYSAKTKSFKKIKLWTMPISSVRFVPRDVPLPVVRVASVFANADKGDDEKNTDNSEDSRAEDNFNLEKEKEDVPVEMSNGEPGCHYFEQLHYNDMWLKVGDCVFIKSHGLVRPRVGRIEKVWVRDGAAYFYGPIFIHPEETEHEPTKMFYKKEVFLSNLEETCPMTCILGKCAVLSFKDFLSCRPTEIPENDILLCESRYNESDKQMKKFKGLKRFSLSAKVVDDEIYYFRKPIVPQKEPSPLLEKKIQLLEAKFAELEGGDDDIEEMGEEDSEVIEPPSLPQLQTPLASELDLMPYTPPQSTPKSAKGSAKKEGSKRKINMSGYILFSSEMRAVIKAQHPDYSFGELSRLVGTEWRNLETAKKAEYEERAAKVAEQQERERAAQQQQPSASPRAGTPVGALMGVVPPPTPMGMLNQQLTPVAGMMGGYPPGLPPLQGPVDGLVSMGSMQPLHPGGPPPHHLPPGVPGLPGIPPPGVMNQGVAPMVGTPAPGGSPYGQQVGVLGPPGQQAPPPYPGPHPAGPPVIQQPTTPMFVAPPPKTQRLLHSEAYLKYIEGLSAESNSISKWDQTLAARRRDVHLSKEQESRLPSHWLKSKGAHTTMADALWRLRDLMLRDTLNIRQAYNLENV
Chain of Bromodomain-containing protein 3 (Homo sapiens) (Q15059 2-726 limits assumed): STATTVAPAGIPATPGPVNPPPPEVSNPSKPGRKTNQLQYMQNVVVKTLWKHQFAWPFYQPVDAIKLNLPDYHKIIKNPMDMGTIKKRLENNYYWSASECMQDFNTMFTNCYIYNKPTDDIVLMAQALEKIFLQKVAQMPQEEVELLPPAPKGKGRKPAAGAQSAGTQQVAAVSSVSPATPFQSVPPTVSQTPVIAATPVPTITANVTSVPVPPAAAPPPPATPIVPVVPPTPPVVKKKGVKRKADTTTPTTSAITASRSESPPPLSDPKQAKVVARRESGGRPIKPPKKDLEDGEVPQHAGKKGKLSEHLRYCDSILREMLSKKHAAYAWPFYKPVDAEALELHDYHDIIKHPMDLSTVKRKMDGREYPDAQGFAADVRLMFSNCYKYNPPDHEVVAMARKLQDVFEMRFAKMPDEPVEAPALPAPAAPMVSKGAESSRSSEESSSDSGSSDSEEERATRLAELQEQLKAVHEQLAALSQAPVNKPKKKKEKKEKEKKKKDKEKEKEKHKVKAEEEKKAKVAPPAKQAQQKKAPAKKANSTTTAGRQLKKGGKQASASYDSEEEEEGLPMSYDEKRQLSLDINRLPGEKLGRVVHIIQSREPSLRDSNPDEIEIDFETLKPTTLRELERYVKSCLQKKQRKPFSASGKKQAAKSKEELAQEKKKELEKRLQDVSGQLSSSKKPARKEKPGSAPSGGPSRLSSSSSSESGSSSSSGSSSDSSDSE
Chain of Bromodomain-containing protein 2 (Homo sapiens) (P25440 whole entry, looked up): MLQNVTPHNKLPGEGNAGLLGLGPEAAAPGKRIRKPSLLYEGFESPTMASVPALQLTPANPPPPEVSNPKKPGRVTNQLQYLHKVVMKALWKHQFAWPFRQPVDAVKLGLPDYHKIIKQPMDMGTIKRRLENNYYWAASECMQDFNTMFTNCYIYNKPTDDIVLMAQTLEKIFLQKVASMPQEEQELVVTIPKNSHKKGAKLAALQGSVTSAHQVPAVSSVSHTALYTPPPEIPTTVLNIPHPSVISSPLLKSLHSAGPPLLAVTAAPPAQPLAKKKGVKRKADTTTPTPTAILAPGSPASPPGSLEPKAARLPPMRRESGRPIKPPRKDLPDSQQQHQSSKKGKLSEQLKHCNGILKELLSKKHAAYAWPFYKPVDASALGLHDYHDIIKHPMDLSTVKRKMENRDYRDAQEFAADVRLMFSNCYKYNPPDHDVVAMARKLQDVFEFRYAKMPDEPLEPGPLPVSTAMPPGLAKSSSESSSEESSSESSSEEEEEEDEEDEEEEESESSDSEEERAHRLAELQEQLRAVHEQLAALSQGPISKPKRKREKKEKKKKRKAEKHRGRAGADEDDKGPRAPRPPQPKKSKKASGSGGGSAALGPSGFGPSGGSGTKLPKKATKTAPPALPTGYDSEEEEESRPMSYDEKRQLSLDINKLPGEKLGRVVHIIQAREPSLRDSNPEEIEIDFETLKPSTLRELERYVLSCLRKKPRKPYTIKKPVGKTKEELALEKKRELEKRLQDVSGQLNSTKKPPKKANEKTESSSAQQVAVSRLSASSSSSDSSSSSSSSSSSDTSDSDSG
Chain of Transcription initiation factor TFIID subunit 1 (Homo sapiens) (P21675 whole entry): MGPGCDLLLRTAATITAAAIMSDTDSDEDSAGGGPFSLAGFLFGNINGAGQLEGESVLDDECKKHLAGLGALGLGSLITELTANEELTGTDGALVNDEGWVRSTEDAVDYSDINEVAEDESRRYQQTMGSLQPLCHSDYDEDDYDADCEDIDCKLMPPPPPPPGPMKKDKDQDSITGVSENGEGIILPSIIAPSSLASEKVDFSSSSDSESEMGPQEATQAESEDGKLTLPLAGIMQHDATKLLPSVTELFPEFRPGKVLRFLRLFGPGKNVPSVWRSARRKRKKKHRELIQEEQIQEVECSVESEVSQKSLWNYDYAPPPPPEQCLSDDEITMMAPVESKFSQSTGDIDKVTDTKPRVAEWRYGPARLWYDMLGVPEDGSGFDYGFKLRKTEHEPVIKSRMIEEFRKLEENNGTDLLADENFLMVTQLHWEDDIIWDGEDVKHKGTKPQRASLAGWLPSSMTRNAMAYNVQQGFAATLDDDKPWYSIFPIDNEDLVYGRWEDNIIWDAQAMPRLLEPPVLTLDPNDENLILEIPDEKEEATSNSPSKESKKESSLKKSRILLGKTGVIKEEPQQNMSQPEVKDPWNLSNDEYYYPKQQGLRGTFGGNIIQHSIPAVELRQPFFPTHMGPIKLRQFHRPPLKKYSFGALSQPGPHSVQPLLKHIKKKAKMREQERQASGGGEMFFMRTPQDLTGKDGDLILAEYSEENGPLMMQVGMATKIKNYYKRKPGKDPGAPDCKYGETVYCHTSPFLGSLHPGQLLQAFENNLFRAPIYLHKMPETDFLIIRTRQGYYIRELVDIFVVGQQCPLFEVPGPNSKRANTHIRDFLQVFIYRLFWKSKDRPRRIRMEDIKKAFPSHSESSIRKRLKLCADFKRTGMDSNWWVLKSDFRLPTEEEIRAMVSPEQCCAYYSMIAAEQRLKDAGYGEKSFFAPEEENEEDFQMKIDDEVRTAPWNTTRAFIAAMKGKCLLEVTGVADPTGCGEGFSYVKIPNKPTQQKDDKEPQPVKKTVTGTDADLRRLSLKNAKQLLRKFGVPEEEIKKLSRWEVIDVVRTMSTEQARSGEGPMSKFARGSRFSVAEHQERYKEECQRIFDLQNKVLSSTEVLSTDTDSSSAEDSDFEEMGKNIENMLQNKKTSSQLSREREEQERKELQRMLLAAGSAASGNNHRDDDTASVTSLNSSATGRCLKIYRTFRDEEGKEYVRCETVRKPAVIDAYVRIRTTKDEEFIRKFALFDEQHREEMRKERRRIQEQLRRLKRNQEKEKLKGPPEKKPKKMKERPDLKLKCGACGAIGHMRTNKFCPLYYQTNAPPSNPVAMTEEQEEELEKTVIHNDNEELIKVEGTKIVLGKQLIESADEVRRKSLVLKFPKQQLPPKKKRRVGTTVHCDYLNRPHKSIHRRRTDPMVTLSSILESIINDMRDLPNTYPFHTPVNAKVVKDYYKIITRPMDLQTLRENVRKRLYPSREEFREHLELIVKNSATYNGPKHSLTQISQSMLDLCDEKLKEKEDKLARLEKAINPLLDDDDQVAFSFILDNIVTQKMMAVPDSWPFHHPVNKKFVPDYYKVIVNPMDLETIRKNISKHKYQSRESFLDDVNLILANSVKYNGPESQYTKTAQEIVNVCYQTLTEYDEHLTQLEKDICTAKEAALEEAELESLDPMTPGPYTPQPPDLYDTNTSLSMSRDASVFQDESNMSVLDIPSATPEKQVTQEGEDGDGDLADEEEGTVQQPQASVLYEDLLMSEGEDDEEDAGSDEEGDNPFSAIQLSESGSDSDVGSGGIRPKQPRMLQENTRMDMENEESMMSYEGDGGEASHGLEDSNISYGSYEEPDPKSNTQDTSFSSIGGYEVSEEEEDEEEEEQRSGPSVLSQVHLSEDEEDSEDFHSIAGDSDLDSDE

Activity [1]: inactive
Activity [2]: inactive
Activity [3]: inactive
Activity [4]: inactive
Activity [5]: inactive
Activity [6]: inactive
Activity [7]: inactive
Activity [8]: inactive
Activity [9]: inactive
Activity [10]: inactive
Activity [11]: inactive
Activity [12]: inactive
Activity [13]: inactive
Activity [14]: inactive
Activity [15]: inactive
Activity [16]: inactive
Activity [17]: inactive
Activity [18]: inactive
Activity [19]: inactive
Kb [20]: 0.826 10^6/M
Activity [21]: inactive
Activity [22]: Active
Activity [23]: inactive
Activity [24]: inactive
Activity [25]: inactive
Activity [26]: inactive
Activity [27]: inactive
Activity [28]: inactive
Activity [29]: inactive
Activity [30]: inactive
Activity [31]: inactive
Activity [32]: inactive
Activity [33]: inactive
Activity [34]: inactive
Activity [35]: inactive
Activity [36]: inactive
Activity [37]: inactive
Activity [38]: inactive
Activity [39]: inactive
SMILES: CCCOc1ccn2c(C(C)=O)cc(-c3ccccc3S(C)(=O)=O)c2c1
